Shown are actives, neighbours in structure and some others; about 2.5% of the full set was active somewhere.
AF4-AF9 inh – inhibitors of AF4 peptide binding to AF9, primary screen, biochemical, AlphaScreen, biotin-AF4 peptide, FLAG-AF9, single point. Protein AF-9 (Homo sapiens), P42568. inhibition, % at 10 µM. 350,000 tested, 0.47% active. AID 651704, 2012;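 active = every replicate reaching a set inhibition limit, whatever the replicate mean, cut at about 25% in these data; inconclusive = mean inhibition reaches that limit but some replicates miss it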;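 note: 0% = plate neutral control median and 100% = total signal loss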
Target sequence (P42568 whole entry, looked up): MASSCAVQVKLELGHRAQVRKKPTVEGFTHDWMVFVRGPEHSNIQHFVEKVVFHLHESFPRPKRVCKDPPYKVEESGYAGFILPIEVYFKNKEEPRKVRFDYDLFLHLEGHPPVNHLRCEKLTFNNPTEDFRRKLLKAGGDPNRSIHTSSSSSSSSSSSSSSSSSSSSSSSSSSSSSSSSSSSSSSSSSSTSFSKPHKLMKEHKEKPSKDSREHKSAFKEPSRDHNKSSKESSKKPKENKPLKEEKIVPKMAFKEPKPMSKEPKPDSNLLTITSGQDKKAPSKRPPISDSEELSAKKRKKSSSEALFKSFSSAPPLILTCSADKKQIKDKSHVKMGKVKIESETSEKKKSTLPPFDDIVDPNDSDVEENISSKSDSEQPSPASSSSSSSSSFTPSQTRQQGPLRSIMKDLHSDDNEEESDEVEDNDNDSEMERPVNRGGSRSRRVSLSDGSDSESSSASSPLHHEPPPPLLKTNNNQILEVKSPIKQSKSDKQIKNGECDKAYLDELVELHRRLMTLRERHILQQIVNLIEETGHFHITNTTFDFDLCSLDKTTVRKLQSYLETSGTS
EWS-Fli block – EWS/Fli-driven NR0B1 reporter inhibitors, primary screen, A673 cells, NR0B1 luciferase, luminescence, MLPCN library; 350,000 tested, 0.67% active; AID 651661, 2012; viability-normalised; inhibition, % at 12.6 µM;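 active = mean inhibition of at least 50% after viability correction, with every replicate also passing that limit; inconclusive = mean reaches 50% but only one of two replicates passes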;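 note: firefly luciferase signal divided by Alamar Blue viability fluorescence both relative to DMSO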
Env fusion inh – inhibitors of HIV-1 Env-driven cell-cell fusion, primary screen, HeLa-JRFL effector, CEM21 target cells, luciferase; inhibition, % at 12.3 µM; 360,000 tested, 1.1% active;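 active = mean replicate inhibition score of at least 50 and every replicate individually at or above 50; inconclusive = only one of the two criteria met; inactive = mean below 50 and not all replicates reaching 50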;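 note: 0% = plate neutral controls and 100% = maraviroc near 300 nM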
PAX8 inh HTS – inhibitors of PAX8-driven TPO luciferase reporter, primary screen, RMG-I cells, single concentration; SteadyGlo, 24 h; inhibition, % at 12.6 µM; 360,000 tested, 1.2% active;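 active = mean replicate inhibition at least 60% with every replicate also reaching 60%; inconclusive = only one of the two criteria is met; inactive = mean below 60% and not all replicates reaching 60%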;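 note: luciferase light reporting Pax8 driven TPO promoter activity; plate controls were median of neutral control wells for no effect and mitoxantrone controls for full effect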
FN deposit inh – inhibitors of fibronectin matrix deposition, primary screen, AH1F cells, Alexa488-fibronectin fluorescence, plate reader. AH1F fibroblasts, overnight. inhibition, % at 12.6 µM. 350,000 tested, 0.086% active. AID 743247, 2014;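 active = mean inhibition across replicates of 30% or more, regardless of how many single replicates reach that level; inconclusive = mean under 30% yet at least half of replicates reach 30%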;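 note: positive control wells lacked labelled fibronectin entirely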
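Test system: AH1F fibroblast monolayer depositing Alexa488-labelled fibronectin into matrix. Input: 10000 cells per well. Technique: fluorescence, ex 485 nm, em 525 nm. Buffer or medium: DMEM plus 2% serum, read in PBS. Timing: 1 h cell adhesion before compound, then overnight fibronectin incubation. Compound: single dose, pinned. Read-out basis: inhibition from reduced deposited-fibronectin fluorescence.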
N-glyco inh – increase of ERlucT glycosylation luciferase signal, primary screen, N-linked glycosylation inhibitor project, D54 ERlucT cells, luminescence, set 2; D54 ERlucT glycosylation luciferase reporter, 24 h; percent of 100 nM tunicamycin response; reporter increase, % at 12.5 µM; 360,000 tested, 0.23% active; AID 588692, 2011;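 active = mean luciferase reporter signal, scaled so untreated is 0 and the glycosylation-blocking control 100, at or above a set limit in every replicate; inconclusive = mean reaches the limit but not every replicate does; inactive = mean below the limit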;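 note: luciferase carries N-glycosylation sites so blocking glycosylation raises the light; 0% = median of neutral control wells and 100% = median of 100 nM tunicamycin wells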
* = called active by the depositor; i = inactive; ? = inconclusive; / = no result shown; ! = a repeat was not active; [ ] = remark or other dose.

SMILES	AF4-AF9 inh	EWS-Fli block	Env fusion inh	PAX8 inh HTS	FN deposit inh	N-glyco inh
COc1ccc(CN(C)C[C@H]2OCCCC[C@H](C)Oc3ccc(NC(=O)c4ccncc4)cc3C(=O)N([C@H](C)CO)C[C@@H]2C)cc1	1	2	15[16.7 µM]	/	-1	/
Cc1nc2sc(C(c3ccco3)N3CCN(C(c4ccccc4)c4ccccc4)CC3)c(O)n2n1 (stereo not given)	3	-3	-110	88*	-5	-2
COc1ccc(CNS(=O)(=O)c2cc(Cl)ccc2N2CC[C@@H](O)C2)cc1	1	55*	-56	46	14	/
Clc1ccc2nc(C3CCN(Cc4nnnn4C4CCCCC4)CC3)[nH]c2c1	/	/	36	10	6	1
COc1cc(O)c2c(c1)oc(=O)c1c3cc(O)c(O)cc3oc21	4	56*	-12[16.7 µM]	20	/	/
O=C(NCCCn1ccnc1)c1cc(-c2cccs2)on1	/	/	i	/	1	155*
CN(C)c1cc(N/N=C\c2ccccc2)nc(N(C)C)n1	26*	1	15	28	8	0
CCOC(=O)N1CCN(S(=O)(=O)c2ccc(C(=O)N(CCCN(C)C)c3nc4c(C)c(C)ccc4s3)cc2)CC1	26*	-9	-11	-14	-8	-6
N#Cc1cccc(-c2ccc3c(c2)[C@@H]2[C@@H](CCN2C(=O)C2CCCCC2)[C@@H](CO)N3)c1	-1	13	/	75*	8	/
COc1ccc(-c2nsc3c(N4CCCCC4C)ncnc23)cc1 (stereo not given)	-6	83*	-2	?	-9	-21
Cc1ccc(S(=O)(=O)Nc2ccc3c(c2)C(=O)N([C@@H](C)CO)C[C@H](C)[C@@H](CN(C)C(=O)c2ccccc2)OCCCC[C@H](C)O3)cc1	-1	-5	18[16.7 µM]	30	-4	/
Clc1ccc(-c2cccs2)nn1	-16	2	-54	-13	-1	0
COc1ccc(S(=O)(=O)Nc2cccc3c2O[C@H](CN(C)C(=O)Nc2ccccc2)[C@@H](C)CN([C@@H](C)CO)C3=O)cc1	0	-3	12[16.7 µM]	-3	/	/
Cc1ccc(S(=O)(=O)N(C)C[C@H]2OCCCC[C@@H](C)Oc3ccc(NC(=O)NC4CCCCC4)cc3C(=O)N([C@@H](C)CO)C[C@H]2C)cc1	-2	-4	2[16.7 µM]	37	20	/
O=C(O)[C@H]1[C@H](CO)[C@H]2Cn3c(ccc(-c4cncnc4)c3=O)[C@H]2N1C(=O)C1CCCC1	-4	0	/	/	/	/
CCOC(=O)c1cc2sccc2n1CC(=O)N1c2ccccc2CC1C (stereo not given)	/	/	-107	/	-14	377*
O=C(Nc1ccc(F)cc1)N1CCCCN2[C@H](CO)[C@@H](c3ccc(-c4ccccc4F)cc3)[C@@H]2C1	-6	-5	/	5	/	/
O=C(C[C@H]1C[C@H]2c3cc(NS(=O)(=O)c4ccc(F)cc4)ccc3O[C@H]2[C@@H](CO)O1)N1CCc2ccccc2C1	4	6	-48[16.7 µM]	2	3	/
O=C(NC1CC1)c1sc2ccccc2c1Cl	-11	-60	-11	-121	0	2
CN(C)CC(=O)N1CCCCN2[C@@H](CO)[C@@H](c3ccc(/C=C/c4ccccc4)cc3)[C@@H]2C1	4	3	/	72*	/	/
O=C(Nc1ccc(F)cc1)N1CCCCN2[C@H](CO)[C@@H](c3ccc(C#Cc4ccccc4)cc3)[C@H]2C1	-5	3	/	39	4	/
CCc1ccc(NC(=O)c2cnn3c(C(F)F)cc(C)nc23)cc1	1	0	-10	7	-10	0
CCCC#Cc1ccc([C@@H]2[C@@H](CO)N3CCCCN(S(=O)(=O)c4ccccc4F)C[C@@H]23)cc1	-7	0	/	-2	/	/
COc1ccc(-c2nc(NC(=O)C3CCN(c4nc5ccccc5o4)CC3)sc2C)cc1	/	/	67*	25	-1	0

High-throughput results deposited in PubChem BioAssay by Broad Institute.
